The record followed here is the array DNA melting data of Ke et al. (doi:10.1101/2024.01.08.574731).

Data set [1] in a line: folding enthalpy; higher = less favourable; fluorescence melt of hairpins on a sequencing array, two-state fit. To be noted: sodium 0.088 M. In short, it runs like this:
(§1)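 Cy3 fluorescence of library hairpins on a sequenced MiSeq flow cell, with annealed Cy3 and quencher oligos, was imaged in 50 mM Na-HEPES pH 8.0, 25 mM NaCl in 2.5 °C steps up to 60 °C. Signals were normalised to pre-quench Cy3 and to control variants. Melting temperature and folding enthalpy came from bootstrapped two-state fits, inverse-variance combined over four replicates. Fitted temperatures were raised by 9.35 °C to match UV melts.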

Data set [2] can be described thus: melting temperature; fluorescence melt of hairpins on a sequencing array, two-state fit, raised by 9.35 °C to match UV melts. Particulars: sodium 0.088 M. Summed up:
as §1

In the case of GATGACGAAAGTCTGATC ((((((....)))..))), in data set [1], the folding enthalpy is -12.1 kcal/mol. In data set [2], the Tm stood at 33.1 °C.
The corresponding values for GATGACGCGAAAGCGATC (((..(((....)))))) are -8.64 kcal/mol and 35 °C.
Take GATGACGGAAACGCCATC ((((.((....)).)))): the folding enthalpy in data set [1] was -32.3 kcal/mol. Besides, the Tm in data set [2] stood at 48.3 °C.
The corresponding values for GATGACGGAAACGTCACC (.(((((....))))).) are -14.6 kcal/mol and 40 °C.
The corresponding values for GATGACGGAAACGTTGTC ((..(((....)))..)) are -28.5 kcal/mol and 36.1 °C.
In the same order, the values of GATGAGGGAAACCTTATC (((.(((....))).))) are -28.9 kcal/mol and 35.7 °C.
Regarding GATGATGAAAATCATC ((((((....)))))), the folding enthalpy in data set [1] was -29 kcal/mol. In addition, the Tm in data set [2] worked out at 51.2 °C.
The corresponding values for GATGCACGAAAGTGTATC (((.(((....))).))) are -31.7 kcal/mol and 54.2 °C.
For the sequence GATGCCCGAAAGGGGATC (((.(((....))).))), in data set [1], the folding enthalpy was -21.9 kcal/mol. Besides, the Tm in data set [2] turned out to be 59 °C.
The corresponding values for GATGCCCGAAAGGGTATC (((.(((....))).))) are -29.8 kcal/mol and 58.2 °C.
The corresponding values for GATGCCGAAAGGCATATC ((((((....)))..))) are -11 kcal/mol and 55.7 °C.
Consider GATGCCGAAAGGCCATC ((((((....))).))), for which, in data set [1], the folding enthalpy was -14.2 kcal/mol. In data set [2], the Tm is 46.9 °C.
Consider GATGCCGAAAGGCGATC ((((((....))).))), for which the folding enthalpy in data set [1] was -15.1 kcal/mol. Besides, the Tm in data set [2] came out at 50.6 °C.
In the same order, the values of GATGCCGAAAGGCTATC ((((((....))).))) are -13.1 kcal/mol and 43.4 °C.
The corresponding values for GATGCCGCGAAAGCGATC (((..(((....)))))) are -7.36 kcal/mol and 28 °C.
In the same order, the values of GATGCCGGAAACAGCATC (((((.(....).))))) are -36.8 kcal/mol and 46 °C.
Regarding GATGCCGGAAACGACACC (.((.((....)).)).), the folding enthalpy in data set [1] is -13.5 kcal/mol. The Tm in data set [2] is 24.4 °C.
The corresponding values for GATGCGGGAAACCACACC (.((.((....)).)).) are -12.4 kcal/mol and 26.7 °C.
The corresponding values for GATGCGGGAAACCACATC ((((.((....)).)))) are -35.8 kcal/mol and 44.8 °C.
The corresponding values for GATGCTGAAAAGCATC ((((((....)))))) are -39.1 kcal/mol and 63 °C.
For GATGCTGGAAACAGCACC (.(((((....))))).), in data set [1], the folding enthalpy is -14.4 kcal/mol. Besides, the Tm in data set [2] worked out at 39.4 °C.
For the sequence GATGCTGGAAACAGCGTC ((.((((....)))).)), the folding enthalpy in data set [1] is -39.7 kcal/mol. In addition, in data set [2], the Tm came to 54.5 °C.
The corresponding values for GATGGACGAAAGTCGATC (((.(((....))).))) are -25.9 kcal/mol and 49.6 °C.
The corresponding values for GATGGCCCGAAAGGGATC (((..(((....)))))) are -11 kcal/mol and 34.3 °C.
In the case of GATGGCGAAAGCCACATC ((((((....)))..))), the folding enthalpy in data set [1] was -7.73 kcal/mol. Besides, the Tm in data set [2] is 28.8 °C.
The corresponding values for GATGGCGAAAGCCAGATC ((((((....)))..))) are -15.7 kcal/mol and 50 °C.
The corresponding values for GATGGCGAAAGCCATATC ((((((....)))..))) are -10.6 kcal/mol and 52.5 °C.
The corresponding values for GATGGCGAAAGCCCCATC ((((((....)))..))) are -7.84 kcal/mol and 25.5 °C.
As to GATGGCGAAAGCCTCATC ((((((....)))..))), the folding enthalpy in data set [1] was -8.85 kcal/mol. In data set [2], the Tm stood at 30.7 °C.
On to GATGGCGAAAGCCTTATC ((((((....)))..))), for which, in data set [1], the folding enthalpy is -7.22 kcal/mol. Further, in data set [2], the Tm turned out to be 25.9 °C.
The corresponding values for GATGGCGGAAACGCCACC (.(((((....))))).) are -9.71 kcal/mol and 43.6 °C.
In the same order, the values of GATGGGCGAAAGCCAATC (((.(((....))).))) are -23.9 kcal/mol and 51.2 °C.
Turning to GATGGGCGAAAGCCATC (((.(((....)))))), the folding enthalpy in data set [1] was -18.2 kcal/mol. Besides, in data set [2], the Tm turned out to be 52.5 °C.
In the same order, the values of GATGGGGGAAACCCCATC (((((((....))))))) are -31.2 kcal/mol and 65.4 °C.
As to GATGGGGGAAACCTCATC ((((.((....)).)))), in data set [1], the folding enthalpy is -28.4 kcal/mol. For the same sequence, the Tm in data set [2] was found to be 46.3 °C.
Turning to GATGGGGGAAACTCCGTC ((.((.(....).)).)), in data set [1], the folding enthalpy is -20.2 kcal/mol. Moreover, the Tm in data set [2] was found to be 38 °C.
